High-throughput results (PubChem)
Only a selection was taken, and hits are over-represented in it overall.
AP ELISA ortho: alternative complement pathway inhibitors, primary screen, biochemical, ELISA, human serum, orthogonally pooled compounds; LPS-coated ELISA, C3 deposition; tested in compound mixtures; 0.08% of 62,000 active; inhibition, % at 5 µM;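 active = inhibition above 30% in each of the two pooled mixtures holding the compound, so the lower value exceeds 30%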;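 also: 0% = serum in Mg-EGTA without compound and 100% = EDTA serum blank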
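Assay system: Human serum alternative complement pathway, C3 deposition on LPS-coated wells | Incubation: 1 h serum-compound exposure at 37 °C | Doses: 5 µM per compound in ten-compound mixtures | Read-out: Percent inhibition | Technique: ELISA with HRP anti-human C3 antibody, TMB substrate, absorbance 450 nm | Replication: Two pool placements per compound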
D1 allo mod: D1 CRE-luciferase signal change, two-sided – cell-based, HEK293 D1, dopamine EC30, D1 allosteric modulator project, primary screen; B-score at 10 µM; dopamine EC30 potentiation; actives deviate in either direction; AID 641, 2007; 5.9% of 58,000 active;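 active = luminescence count or its row- and column-corrected plate score outside the 99.7% band of the plate's sample wells, on either side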
hDAT+cocaine: changed hDAT dopamine uptake under cocaine IC80, either direction, primary screen, cocaine antagonist project, cell-based, LLC-PK1 hDAT, [14C]-dopamine uptake, MLSMR; LLC-PK1 hDAT cells, [14C]-dopamine uptake with cocaine IC80; actives deviate in either direction; B-score at 10 µM; 1.3% of 110,000 active; AID 449768, 2010;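 active = Z score or B-score, a plate-position-corrected score, falls beyond the plate's 99.7% confidence bounds, in either direction; inactive = both scores lie inside the 99.7% bounds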;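 also: scored against the spread of the other compound wells on the same plate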
WNV NS2B-NS3 inh: inhibitors of WNV NS2B-NS3 protease, primary screen, biochemical, fluorogenic substrate; Genome polyprotein (West Nile virus), P06935; fluorogenic substrate Ex360/Em465; stronger effect = lower value; z-score (concentration not given with the values); 0.18% of 65,000 active; AID 577, 2007; in the data active = z-score below about -3
Target sequence (P06935 1371-1501 limits assumed): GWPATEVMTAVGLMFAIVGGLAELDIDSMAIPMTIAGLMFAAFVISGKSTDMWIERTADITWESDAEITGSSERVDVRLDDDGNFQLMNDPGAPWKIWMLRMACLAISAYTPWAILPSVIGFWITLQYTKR
Target sequence (P06935 1502-1679 limits assumed): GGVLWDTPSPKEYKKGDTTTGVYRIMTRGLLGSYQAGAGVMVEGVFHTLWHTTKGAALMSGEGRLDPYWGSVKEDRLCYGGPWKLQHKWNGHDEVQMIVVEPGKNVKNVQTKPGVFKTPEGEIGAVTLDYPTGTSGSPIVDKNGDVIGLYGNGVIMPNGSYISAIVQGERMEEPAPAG
An asterisk follows results filed as active; . = not tested or not shown.

SMILES	AP ELISA ortho	D1 allo mod	hDAT+cocaine	WNV NS2B-NS3 inh
Cc1nc(-c2ccc(NC(=O)C3CCCCC3)cc2)cs1	.	.	0.11	.
O=C(O)C1C2C=CC3(CN(Cc4ccncc4)C(=O)C13)O2 (stereo unspecified)	7	.	-8.7*	-1
C#CCCOC(=O)N1C2=NC(C(=O)OC)=C(C(=O)OC)[C@@H]3N(Cc4ccccc4)c4ccccc4[C@]23C[C@H]1C(=O)OC	.	.	0.87	.
COc1ccccc1N(C(=O)NCc1ccccc1)C1=NCC(C)S1 (stereo unspecified)	8	-0.66	-1.1	0.75
CCSc1nnc2c(n1)OC(c1ccc(C(=O)O)cc1)N(C(C)=O)c1ccccc1-2 (stereo unspecified)	16	-0.12	0.042	0.48
C=C(C)C1Cc2c(C)nn(-c3nc(C)cc(C)n3)c2C1 (stereo unspecified)	6	-2	-0.29	-0.23
N#Cc1c(N)nc2c(c1-c1ccc3c(c1)OCO3)CCCCCC2	5	.	0.59	0.32
COc1ccc(Oc2ncnc3c2oc2ccc(Br)cc23)cc1	2	0.76	-7.4*	-0.38
c1ccc(-c2noc(-c3ccccc3-c3ccccc3)n2)cc1	.	.	-0.0048	.
CCOC(=O)c1ccc(NC(=O)c2ccc(C)c(S(=O)(=O)N3CCOCC3)c2)cc1	10	-6.6*	0.28	-0.17
CCOC(=O)c1ccc(NS(=O)(=O)CC)cc1	13	2	0.76	-0.67
Cc1csc(NC(=O)c2sc3nc(-c4cccs4)ccc3c2N)n1	3	-2.8*	-0.51	-0.38
CC1(C)NC(C)(C)c2nonc2/C1=N\O	8	1.9	2.8*	-0.6
Cc1ccc(C(=O)NC2CCCCC2)cc1	.	.	-0.58	.
O=C(O)CCC(=O)OC1CC2CCC1C2 (stereo unspecified)	-2	0.0017	0.19	-0.52
CCOC(=O)C1=C(C)NC(=O)NC1c1cccnc1 (stereo unspecified)	5	-7.8*	0.26	-1.3
COc1cccc(CN2C(=O)C3CCCN3c3ccc(S(=O)(=O)N4CCOCC4)cc32)c1 (stereo unspecified)	.	.	1	.
O=c1c(Sc2ccccc2)c(C(F)(F)F)[nH]n1-c1ccccc1	.	.	-2.2*	.
CC1CCN(C(c2ccc(N(C)C)cc2)c2nnnn2Cc2ccccc2)CC1 (stereo unspecified)	7	-1	0.62	-0.05
N#Cc1c(-c2ccccc2)nc(-c2ccccc2)nc1N1CCOCC1	.	.	0.35	.
CCNc1nc(NCC)n2c(SCc3ccc(F)cc3)nnc2n1	2	.	-0.0076	2.2
O=C(Nc1ccc2c(c1)OCCO2)c1ccccc1F	7	0.56	-1.8*	-0.69
COC(=O)c1ccsc1NC(=O)c1ccc2c(c1)OCCO2	8	3.8*	-0.41	-1
Cn1ncc2c(=O)n(CC(=O)NC34CC5CC(CC(C5)C3)C4)cnc21	.	.	0.67	.
CCCN1CCC(=O)N([C@H](CSc2ccc(OC)cc2)Cc2ccccc2)CC1	.	.	2.5*	.
SMILES	AP ELISA ortho	D1 allo mod	hDAT+cocaine	WNV NS2B-NS3 inh
Cc1nn(Cc2ccc(F)cc2)c(C)c1NC(=O)c1cnn2c1NC(c1ccccc1)CC2C(F)(F)F (stereo unspecified)	.	.	0.092	.
Cc1ccc(S(=O)(=O)N/N=C/c2c(C)nn(-c3ccccc3)c2C)cc1	.	.	2.5*	.
Cc1onc(-c2c(Cl)cccc2Cl)c1C(=O)N/N=C(\N)COc1ccc(Cl)cc1	.	.	-0.76	.
CCn1c(COc2ccc(C)cc2)nnc1SCc1ccc(C#N)cc1	.	.	3*	.
Cc1ccc(C(=O)Nc2ncc(Cc3ccccc3)s2)o1	4	-2.8*	-0.64	1.2
CCN(CC(=O)Nc1ccccc1OC)C(=O)C1CC2C=CC1C2 (stereo unspecified)	10	-0.17	-1	-7.5*
O=C(c1ccc(Br)o1)N1CCN(c2ccccn2)CC1	12	-0.58	2.4*	-1.1
CC(C)CNC(=O)c1ccc(COc2ccc(Cl)cc2Cl)o1	.	.	0.97	.
CC(=O)Nc1ccc(OCC(O)CN2CCN(c3ccc(C)c(Cl)c3)CC2)cc1 (stereo unspecified)	21	-2.6*	1	0.51
